Active and inactive are the calls of the source.

The species entered for series [1] is Rattus norvegicus. Description: Toxicity in Wistar rat chronic constriction injury model at 1 nmol, it measured 7 days post CCI challenge. The series is classed as organism-based. Conditions: in vivo, icv_or_intrathecal, 168 h.
The species entered for series [2] is Rattus norvegicus. The experiment in a line: Selectivity ratio of Ki for rat brain DOR to Ki for rat brain MOR.
Series [3] relates to Rattus norvegicus. The experiment in a line: Antiallodynic effect in Wistar rat chronic constriction injury model assessed as cross tolerance developement pretreated with morphine at 3.5 nmol, it qd for 6 days administered from 7 days post CCI challenge to day 13 measured 30 mins post compound challenge by Von Frey test. It is filed as functional, organism-based. In short, it runs like this: (§1)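 CCI Wistar rats were made tolerant by 6 days of once-daily i.t. dosing (morphine 3.5 nmol or hybrid 1 nmol). On day 13 they received a single i.t. challenge (morphine 3.5 nmol or hybrid 1 nmol) against repeated-vehicle controls. Von Frey and cold plate tests were run 30 min later. Data are %MPE, 6-8 rats/group, ANOVA with Bonferroni.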

In series [4] the test system is Rattus norvegicus. The experiment in a line: Antiallodynic effect in Wistar rat chronic constriction injury model assessed as cross tolerance developement pretreated with morphine at 3.5 nmol, it qd for 6 days administered from 7 days post CCI challenge to day 13 measured 30 mins post compound challenge by cold plate test. The series is classed as functional, organism-based. The method, boiled down: as §1

In series [5] the test system is Rattus norvegicus. The experiment in a line: Antiallodynic effect in Wistar rat chronic constriction injury model assessed as tolerance to neuropathic pain at 1 nmol, it qd for 6 days administered from 7 days post CCI challenge to day 13 by Von Frey test. The series is classed as functional, organism-based. The method, boiled down:
(§2)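 CCI Wistar rats received once-daily i.t. injections (morphine 3.5 nmol, hybrids 1 nmol, in water for injection) from day 7 to day 13 after CCI. Von Frey and 5 °C cold plate tests were run 30 min after each dose. Data are %MPE and AUC, 12-16 rats/group, ANOVA with Bonferroni.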

For series [6], the species on record is Rattus norvegicus. Description: Antinociceptive activity in Wistar rat at 1 nmol, it after 30 mins by tail flick test. The series is classed as functional. The method, boiled down:
(§3)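 Naive male Wistar rats (250-300 g) with i.t. catheters received a single i.t. injection in water for injection (5 µl plus 10 µl flush), 7 days after catheter implantation. Tail-flick latency to a light-bulb heat stimulus at two-thirds of tail length was read 30 min post-dose (timepoints up to 180 min), with a 9 s cut-off. Data are %MPE = (TL-BL)/(cut-off-BL)×100, 7-12 rats/group, ANOVA with Bonferroni.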
On the technique in general: In hot-plate and tail-flick tests a longer latency is read as antinociception.

For series [7], the species on record is Rattus norvegicus. The experiment in a line: Antinociceptive activity in Wistar rat at 0.1 nmol, it after 30 mins by tail flick test. The series is classed as functional. In short, it runs like this:
as §3

Series [8] relates to Rattus norvegicus. The experiment in a line: Antiallodynic effect in Wistar rat chronic constriction injury model assessed as tolerance to neuropathic pain at 1 nmol, it qd for 6 days administered from 7 days post CCI challenge to day 13 by cold plate test. The series is classed as functional, organism-based. The method, boiled down: as §2
Series [9] has as its system Rattus norvegicus. Description: Toxicity in Wistar rat assessed as seizures at 9.5 nmol, iv. The series is classed as organism-based. Conditions: in vivo.
For series [10], the species on record is Rattus norvegicus. The experiment in a line: Reduction of hyperalgesia in Wistar rat chronic constriction injury model at 1 nmol, it measured 7 days post CCI challenge by cold plate test. It is filed as functional, organism-based. The method, boiled down: (§4)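 In catheterized male Wistar rats with sciatic CCI, a single i.t. dose in water for injection was given on day 7. Thermal hyperalgesia was measured 30 min later as latency to hind-paw shake on a 5 °C cold plate. Data are %MPE, 6-12 rats/group, ANOVA with Bonferroni.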

Series [11] deals with Rattus norvegicus. Description: Reduction of hyperalgesia in it dosed Wistar rat measured 7 days post CCI challenge by cold plate test. It is filed as functional. The method, boiled down: as §4
The test system of series [12] is Rattus norvegicus. Description: Antinociceptive activity in it dosed Wistar rat after 30 mins by tail flick test. The series is classed as functional. In short, it runs like this: as §3
Series [13] deals with Rattus norvegicus. Description: Toxicity in Wistar rat assessed as death at 9.5 nmol, iv. It is filed as organism-based. Conditions: in vivo.
The species entered for series [14] is Rattus norvegicus. Description: Antiallodynic effect in Wistar rat chronic constriction injury model at 0.1 to 1 nmol, it measured 7 days post CCI challenge by Von Frey test. The series is classed as functional, organism-based. In short, it runs like this:
(§5)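 Male Wistar rats (300-350 g) with i.t. catheters (L4-L6) had CCI made by four loose silk ligatures on the right sciatic nerve. On day 7 they received a single i.t. dose in water for injection. Mechanical allodynia was measured 30 min later with an automatic von Frey device (0.5-26 g) on the midplantar hind paw. Data are %MPE, 6-12 rats/group, ANOVA with Bonferroni.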

In series [15] the test system is Rattus norvegicus. Description: Antiallodynic effect in it dosed Wistar rat measured 7 days post CCI challenge by Von Frey test. The series is classed as functional. In short, it runs like this:
as §5

Series [16] is filed under the species Rattus norvegicus. Description: Antinociceptive activity in Wistar rat at 0.1 to 11 nmol, it after 30 mins to 2 hrs by tail flick test. The series is classed as functional, organism-based.
The species named for series [17] is Rattus norvegicus. Description: Toxicity in Wistar rat chronic constriction injury model at 11 nmol, it measured 7 days post CCI challenge. The series is classed as organism-based. Conditions: in vivo, icv_or_intrathecal, 168 h.
Series [18] is filed under the species Rattus norvegicus. Description: Antiallodynic effect in Wistar rat chronic constriction injury model at 1 nmol, it measured 7 days post CCI challenge by Von Frey test. The series is classed as functional. In short, it runs like this: as §5
The species entered for series [19] is Rattus norvegicus. Description: Toxicity in Wistar rat chronic constriction injury model at 9.5 nmol, it measured 7 days post CCI challenge. It is filed as organism-based. Conditions: in vivo, icv_or_intrathecal, 168 h.
The species named for series [20] is Rattus norvegicus. Description: Antinociceptive activity in Wistar rat at 0.1 to 1 nmol, it after 30 mins by tail flick test. The series is classed as functional, organism-based. In short, it runs like this:
as §3

Regarding `Cc1cc(O)cc(C)c1C[C@H](N)C(=O)N[C@H](CCCNC(=N)N)C(=O)N[C@H]1Cc2ccccc2CN(CCC(=O)N(C)Cc2ccccc2)C1=O`, the Activity result is on record as “Non-toxic” in the series filed under Rattus norvegicus [1], “Non-toxic” in the series with Rattus norvegicus [9], “Non-toxic” with Rattus norvegicus [13] and “Toxic” in the series filed under Rattus norvegicus [17]. For the same compound, the Ratio Ki in the series filed under Rattus norvegicus [2] turned out to be 3.5. The result in the series on Rattus norvegicus [3] and with Rattus norvegicus [4] was inactive. Further, the result with Rattus norvegicus [5], in the series with Rattus norvegicus [8], in the series filed under Rattus norvegicus [10], in the series listed under Rattus norvegicus [14] and in the series filed under Rattus norvegicus [16] was Active. Moreover, the MPE in the series listed under Rattus norvegicus [6] was found to be 30%; in the series listed under Rattus norvegicus [7], 8.9%; in the series filed under Rattus norvegicus [18], 80%. The ED50 in the series on Rattus norvegicus [11] amounted to 0.34 nmol; with Rattus norvegicus [12], 2.78 nmol; in the series on Rattus norvegicus [15], 0.24 nmol.
For the compound `Cc1cc(O)cc(C)c1C[C@H](N)C(=O)N[C@H](CCCNC(=N)N)C(=O)N[C@H]1Cc2ccccc2CN(CC(=O)N(C)Cc2cc(C(F)(F)F)cc(C(F)(F)F)c2)C1=O`, the Activity entry in the series listed under Rattus norvegicus [1] was “Non-toxic”; in the series filed under Rattus norvegicus [19], “Toxic”. Moreover, in the series filed under Rattus norvegicus [2], the Ratio Ki came out at 25. Moreover, the outcome with Rattus norvegicus [5], in the series with Rattus norvegicus [8], in the series listed under Rattus norvegicus [10], in the series listed under Rattus norvegicus [14] and in the series listed under Rattus norvegicus [20] was Active. Moreover, the MPE in the series listed under Rattus norvegicus [6] came to 30%; in the series listed under Rattus norvegicus [18], 60%. Besides, the ED50 was 1.14 nmol with Rattus norvegicus [11], 1.66 nmol with Rattus norvegicus [12] and 1.05 nmol in the series with Rattus norvegicus [15].

(Values after ChEMBL document CHEMBL3407477, “Synthesis and biological evaluation of compact, conformationally constrained bifunctional opioid agonist - neurokinin-1 antagonist peptidomimetics” (Eur J Med Chem, 2015).)
